{"source": "ChEMBL document CHEMBL5036319", "about": "“Discovery of Novel Benzothiazepinones as Irreversible Covalent Glycogen Synthase Kinase 3β Inhibitors for the Treatment of Acute Promyelocytic Leukemia” (J Med Chem, 2021)", "key": {"[1]": {"target": "Glycogen synthase kinase-3 beta (Homo sapiens, UniProt P49841)", "sequence (P49841 whole entry)": "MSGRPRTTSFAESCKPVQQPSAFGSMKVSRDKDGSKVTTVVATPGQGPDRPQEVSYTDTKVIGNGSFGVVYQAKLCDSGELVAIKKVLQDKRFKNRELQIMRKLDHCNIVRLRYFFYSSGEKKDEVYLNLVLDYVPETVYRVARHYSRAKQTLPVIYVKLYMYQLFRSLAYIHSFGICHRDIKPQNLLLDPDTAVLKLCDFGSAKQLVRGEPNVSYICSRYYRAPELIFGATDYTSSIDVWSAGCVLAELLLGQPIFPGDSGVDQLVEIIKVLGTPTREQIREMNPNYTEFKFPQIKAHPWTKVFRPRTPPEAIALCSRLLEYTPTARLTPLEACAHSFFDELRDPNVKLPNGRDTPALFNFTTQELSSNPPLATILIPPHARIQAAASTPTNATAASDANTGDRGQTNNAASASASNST", "assay": "Inhibition of recombinant human GSK-3beta using GS-2 peptide as substrate incubated for 30 mins in presence of ATP by kinase-glo luminescence assay"}, "NB-4 [2]": {"system": "NB-4", "assay": "Cytotoxicity against human NB-4 cells assessed as reduction in cell viability measured after 24 hrs by CCK-8 assay", "assay_type": "functional, cell-based", "details": "NB-4, 24 h", "summary_of_the_method": "(§1)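 Cells were grown in RPMI-1640 or high-glucose DMEM with 10% FBS at 37 °C, 5% CO2, and seeded at 3 × 10^4 cells/well. Exposure was 24 h across serial concentrations (0−1000 μM in the screen). […] Three independent experiments, mean ± SEM.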"}, "MOLT-4": {"system": "MOLT-4", "assay": "Cytotoxicity against human MOLT-4 cells assessed as reduction in cell viability measured after 24 hrs by CCK-8 assay", "assay_type": "functional, cell-based", "details": "MOLT-4, 24 h", "summary_of_the_method": "as §1"}, "HL-60": {"system": "HL-60", "assay": "Cytotoxicity against human HL-60 cells assessed as reduction in cell viability measured after 24 hrs by CCK-8 assay", "assay_type": "functional, cell-based", "details": "HL-60, 24 h", "summary_of_the_method": "as §1"}, "[3]": {"assay": "Cytotoxicity against HUVEC assessed as cell viability at 100 uM incubated for 24 hrs by CCK-8 assay relative to control", "assay_type": "cell-based", "details": "human, read-out: Activity", "summary_of_the_method": "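HUVEC and LO2 normal cells were cultured in RPMI-1640 or DMEM with 10% FBS at 37 °C, 5% CO2, and seeded at 3 × 10^4 cells/well. They were exposed for 24 h to graded concentrations. CCK-8 incubation was 3 h at 37 °C, with A450 read and viability expressed versus untreated control. Three independent experiments, mean ± SEM.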"}, "[4]": {"assay": "Induction in caspase-mediated apoptosis in human NB-4 cells assessed as necrotic cells at 25 uM incubated for 24 hrs by Annexin V-FITC/Propidium iodide staining based flow cytometry analysis (reference value: 0.352%)", "assay_type": "functional"}, "[5]": {"assay": "Induction in caspase-mediated apoptosis in human NB-4 cells assessed as early apoptotic cells at 50 uM incubated for 24 hrs by Annexin V-FITC/propidium iodide staining based flow cytometry analysis (reference value: 2.02%)", "assay_type": "functional"}, "[6]": {"assay": "Induction in caspase-mediated apoptosis in human NB-4 cells assessed as late apoptotic cells at 50 uM incubated for 24 hrs by Annexin V-FITC/propidium iodide staining based flow cytometry analysis (reference value: 1.06%)", "assay_type": "functional"}, "[7]": {"assay": "Induction in caspase-mediated apoptosis in human NB-4 cells assessed as late apoptotic cells at 25 uM incubated for 24 hrs in presence of Z-VAD-FMK by Annexin V-FITC/propidium iodide staining based flow cytometry analysis (reference value: 1.15%)", "assay_type": "functional"}, "[8]": {"assay": "Induction in caspase-mediated apoptosis in human NB-4 cells assessed as viable cells at 50 uM incubated for 24 hrs in presence of Z-VAD-FMK by Annexin V-FITC/propidium iodide staining based flow cytometry analysis (reference value: 96.8%)", "assay_type": "functional", "details": "read-out: Activity"}, "[9]": {"assay": "Induction in caspase-mediated apoptosis in human NB-4 cells assessed as late apoptotic cells at 50 uM incubated for 24 hrs in presence of Z-VAD-FMK by Annexin V-FITC/propidium iodide staining based flow cytometry analysis (reference value: 1.15%)", "assay_type": "functional"}, "[10]": {"assay": "Induction in caspase-mediated apoptosis in human NB-4 cells assessed as necrotic cells at 100 uM incubated for 24 hrs in presence of Z-VAD-FMK by Annexin V-FITC/propidium iodide staining based flow cytometry analysis (reference value: 0.167%)", "assay_type": "functional"}, "[11]": {"assay": "Induction in caspase-mediated apoptosis in human NB4-DR1 cells assessed as viable cells at 12.5 uM incubated for 24 hrs by Annexin V-FITC/propidium iodide staining based flow cytometry analysis (reference value: 96.9%)", "assay_type": "functional", "details": "read-out: Activity"}, "[12]": {"assay": "Induction in caspase-mediated apoptosis in human NB4-DR1 cells assessed as early apoptotic cells at 12.5 uM incubated for 24 hrs by Annexin V-FITC/propidium iodide staining based flow cytometry analysis (reference value: 1.43%)", "assay_type": "functional"}, "[13]": {"assay": "Induction in caspase-mediated apoptosis in human NB4-DR1 cells assessed as necrotic cells at 12.5 uM incubated for 24 hrs by Annexin V-FITC/propidium iodide staining based flow cytometry analysis (reference value: 0.19%)", "assay_type": "functional"}, "[14]": {"assay": "Induction in caspase-mediated apoptosis in human NB4-DR1 cells assessed as late apoptotic cells at 25 uM incubated for 24 hrs by Annexin V-FITC/propidium iodide staining based flow cytometry analysis (reference value: 1.47%)", "assay_type": "functional"}, "[15]": {"assay": "Induction in caspase-mediated apoptosis in human NB4-DR1 cells assessed as viable cells at 12.5 uM incubated for 24 hrs in presence of Z-VAD-FMK by Annexin V-FITC/propidium iodide staining based flow cytometry analysis (reference value: 96.4%)", "assay_type": "functional", "details": "read-out: Activity"}, "[16]": {"assay": "Induction in caspase-mediated apoptosis in human NB4-DR1 cells assessed as early apoptosis cells at 50 uM incubated for 24 hrs in presence of Z-VAD-FMK by Annexin V-FITC/propidium iodide staining based flow cytometry analysis (reference value: 0.875%)", "assay_type": "functional"}, "[17]": {"assay": "Induction in caspase-mediated apoptosis in human NB4-DR1 cells assessed as late apoptotic cells at 50 uM incubated for 24 hrs in presence of Z-VAD-FMK by Annexin V-FITC/propidium iodide staining based flow cytometry analysis (reference value: 2.54%)", "assay_type": "functional"}, "[18]": {"assay": "Induction in caspase-mediated apoptosis in human NB4-DR1 cells assessed as necrotic cells at 50 uM incubated for 24 hrs in presence of Z-VAD-FMK by Annexin V-FITC/propidium iodide staining based flow cytometry analysis (reference value: 0.223%)", "assay_type": "functional"}, "[19]": {"assay": "Induction in caspase-mediated apoptosis in human NB4-DR1 cells assessed as viable cells at 100 uM incubated for 24 hrs in presence of Z-VAD-FMK by Annexin V-FITC/propidium iodide staining based flow cytometry analysis (reference value: 96.4%)", "assay_type": "functional", "details": "read-out: Activity"}, "[20]": {"assay": "Induction in caspase-mediated apoptosis in human NB4-DR1 cells assessed as necrotic cells at 100 uM incubated for 24 hrs in presence of Z-VAD-FMK by Annexin V-FITC/propidium iodide staining based flow cytometry analysis (reference value: 0.223%)", "assay_type": "functional"}, "[21]": {"assay": "Tmax in ICR mouse at 15 mg/kg, ip administered as single dose measured upto 8 hrs by LC-MS/MS analysis", "assay_type": "ADME, organism-based", "details": "in vivo", "summary_of_the_method": "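Male ICR mice (30 g) received a single 15 mg/kg i.p. bolus in corn oil. Orbital blood went into K3EDTA tubes at 0.08–8 h, three animals per time point (composite profile). Plasma was protein-precipitated with acetonitrile and analysed by LC–MS/MS; non-compartmental analysis.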"}, "NB-4 [22]": {"system": "NB-4", "assay": "Antitumor activity against human NB-4 cells xenografted in BALB/c nude mouse assessed as reduction in tumor mass at 15 mg/kg/day, ip administered for 2 weeks", "assay_type": "functional, organism-based", "summary_of_the_method": "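Female Balb/c nude mice, 4 weeks old, received 2 × 10^6 NB4 cells s.c. in the right flank. Once tumours reached about 0.5 cm diameter, mice were randomised to corn-oil vehicle or drug in corn oil (n = 5). Dosing was 15 mg/kg/d i.p. once daily for 2 weeks. Caliper volume (length × width²)/2 was taken every other day, and tumours were excised and weighed at the end.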"}}, "note": "Active and inactive are the calls of the source. No cut-off for these calls is given here.", "data": [{"smiles": "C=CC(=O)N1C(=O)CC(c2ccc(F)cc2)Sc2ccccc21", "note": "(centres undefined)", "values": [{"measurement": "IC50", "setting": "[1]", "value": 6.6, "unit": "µM"}, {"measurement": "IC50", "setting": "NB-4 [2]", "value": 19.6, "unit": "µM"}, {"measurement": "IC50", "setting": "MOLT-4", "value": 75.6, "unit": "µM"}, {"measurement": "IC50", "setting": "HL-60", "value": 86.3, "unit": "µM"}, {"measurement": "viability at 24 h, 100 µM", "setting": "[3]", "value": "> 70", "unit": "%"}, {"measurement": "Activity", "setting": "[4]", "value": 11.6, "unit": "%"}, {"measurement": "Activity", "setting": "[5]", "value": 7.23, "unit": "%"}, {"measurement": "Activity", "setting": "[6]", "value": 74, "unit": "%"}, {"measurement": "Activity", "setting": "[7]", "value": 11.2, "unit": "%"}, {"measurement": "viability at 50 µM", "setting": "[8]", "value": 78.6, "unit": "%"}, {"measurement": "Activity", "setting": "[9]", "value": 11.7, "unit": "%"}, {"measurement": "Activity", "setting": "[10]", "value": 2.88, "unit": "%"}, {"measurement": "viability at 12.5 µM", "setting": "[11]", "value": 92.2, "unit": "%"}, {"measurement": "Activity", "setting": "[12]", "value": 1.77, "unit": "%"}, {"measurement": "Activity", "setting": "[13]", "value": 0.508, "unit": "%"}, {"measurement": "Activity", "setting": "[14]", "value": 14.8, "unit": "%"}, {"measurement": "viability at 12.5 µM", "setting": "[15]", "value": 96.1, "unit": "%"}, {"measurement": "Activity", "setting": "[16]", "value": 1.12, "unit": "%"}, {"measurement": "Activity", "setting": "[17]", "value": 7.04, "unit": "%"}, {"measurement": "Activity", "setting": "[18]", "value": 0.584, "unit": "%"}, {"measurement": "viability at 100 µM", "setting": "[19]", "value": 82.2, "unit": "%"}, {"measurement": "Activity", "setting": "[20]", "value": 1.4, "unit": "%"}, {"measurement": "Tmax", "setting": "[21]", "value": 1, "unit": "h"}, {"measurement": "Activity", "setting": "NB-4 [22]", "value": "Active"}]}]}
